Experimental data collected from several papers.
Compare with care: the assays were run in different laboratories.
Target: G protein-coupled receptor kinase 3 (GRK3, Homo sapiens, UniProt P35626)
Sequence (P35626 1-688, as in one of the studies): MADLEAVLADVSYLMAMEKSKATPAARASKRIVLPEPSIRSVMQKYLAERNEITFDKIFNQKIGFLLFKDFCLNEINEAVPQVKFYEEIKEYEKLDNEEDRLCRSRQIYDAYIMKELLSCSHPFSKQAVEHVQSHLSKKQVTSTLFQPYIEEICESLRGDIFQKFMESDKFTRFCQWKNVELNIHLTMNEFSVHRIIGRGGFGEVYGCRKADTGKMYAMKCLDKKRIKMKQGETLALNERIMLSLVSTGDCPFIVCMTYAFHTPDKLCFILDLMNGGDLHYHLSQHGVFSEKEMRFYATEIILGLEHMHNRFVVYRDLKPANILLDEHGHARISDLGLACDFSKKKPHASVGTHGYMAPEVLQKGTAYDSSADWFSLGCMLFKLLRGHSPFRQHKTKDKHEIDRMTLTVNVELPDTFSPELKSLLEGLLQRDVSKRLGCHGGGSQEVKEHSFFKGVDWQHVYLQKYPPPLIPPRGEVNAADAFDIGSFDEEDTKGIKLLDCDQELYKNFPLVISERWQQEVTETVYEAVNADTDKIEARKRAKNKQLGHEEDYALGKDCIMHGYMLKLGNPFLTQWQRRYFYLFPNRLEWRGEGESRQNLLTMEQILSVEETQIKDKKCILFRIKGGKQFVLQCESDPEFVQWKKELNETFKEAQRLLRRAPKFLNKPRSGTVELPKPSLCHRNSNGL

Cc1c(NC(=O)c2cc(C(N)=O)nc3cc(F)ccc23)c(C(F)(F)F)nn1Cc1ccc(C#N)cc1 has a remaining binding of 89% (cell-free assay; competition with immobilised ligand; 1 µM).
Cn1c2c(c3ccc(Cl)c(Cl)c31)C(C#N)C1(CCCC1)NC2=O (stereo not drawn) has a ΔTm of -0.1 °C (thermal stability; DSF; 10 µM).
Cc1sc(C(=O)NC2COC2)cc1-n1cc(NC(=O)Nc2c(F)cccc2Cl)cn1 gave a remaining activity of 107% (enzyme activity; inhibitor; 10 µM).
The remaining binding of CS(=O)(=O)c1cc(C2(NC(=O)c3cncc4c3cnn4-c3ccc(F)cc3)CC2)ccn1 is reported as 100% (cell-free assay; competition with immobilised ligand; 1 µM).
The inhibition of CCOc1cc(-c2nncn2C)ccc1Nc1ncc2cc(C)nc(NCC(C)(C)C)c2n1 is reported as < 15% (enzyme activity; inhibitor; FRET; 1 µM).
Cn1c2c(Cl)c(Cl)ccc2c2cc[nH]c(=O)c21 gave a ΔTm of -0.3 °C (thermal stability; DSF; 10 µM).
For Nc1ncnc2occ(-c3ccc(NC(=O)Nc4cc(C(F)(F)F)ccc4F)cc3)c12, the remaining signal was 69% (cell-free assay; inhibitor; 20 µM).
O=C(O)[C@H]1[C@H](Cn2nnc3ccccc3c2=O)CC[C@@H]1C(=O)c1ccc(OCCC2CCOCC2)cc1 has a remaining binding of 100% (cell-free assay; competition with immobilised ligand; 1 µM).
With CCCS(=O)(=O)Nc1ccc(F)c(C(=O)c2c[nH]c3ncc(-c4ccc(Cl)cc4)cc23)c1F the inhibition was < 10% (enzyme activity; inhibitor; 1 µM).
For COc1ccc2c(c1)O[C@@H](c1ccc(OC)c(OC)c1)C[C@H]2NC(=O)C1(c2ccc3c(c2)OC(F)(F)O3)CC1, the remaining binding was 75% (cell-free assay; competition with immobilised ligand; 1 µM).
For CCN1CCC2(CC1)NC(=O)c1c(c3ccc(Cl)c(Cl)c3n1C)C2C#N (racemic), the ΔTm was 0.8 °C (thermal stability; DSF; 10 µM).
N#CCCc1ccc2c(c1)-c1[nH]c3ccc([N+](=O)[O-])cc3c1CC(=O)N2 has a remaining signal of 97.1% (cell-free assay; 0.5 µM).
COc1cc2ncnc(Nc3ccc(Oc4ccccc4)cc3C)c2cc1OC has an inhibition of 1% (enzyme activity; inhibitor; 1 µM).
CCC1(CC)NC(=O)c2c(c3ccc(Cl)c(Cl)c3n2C)C1C#N (stereo not drawn) gave a ΔTm of 0.1 °C (thermal stability; DSF; 10 µM).
CC(C)(C)c1nc(-c2cccc(NS(=O)(=O)c3c(F)cccc3F)c2F)c(-c2ccnc(N)n2)s1 has a remaining activity of 86% (enzyme activity; inhibitor; radiometric; 1 µM).
For O=C1NC(=O)c2cc(Nc3ccc(F)cc3)c(Nc3ccc(F)cc3)cc21, the remaining signal was 104% (cell-free assay; 0.5 µM).
The activity vs control of Cc1ccc(C(=O)NCc2ccsc2)cc1C#Cc1cn(C(C)C)c2ncnc(N)c12 is reported as 105% (enzyme activity; inhibitor; 1 µM).
For Cn1c2c(c3ccc(Cl)c(Cl)c31)C(C#N)C1(CCCCC1)NC2=O (racemic), the ΔTm was 0.4 °C (thermal stability; DSF; 10 µM).
With NS(=O)(=O)c1cc(NC(=O)Cc2ccccc2)ccc1Oc1cccc(Cl)c1 the remaining binding was 100% (cell-free assay; competition with immobilised ligand; 1 µM).
For Cn1c2c(Cl)c(Cl)ccc2c2cc(N)[nH]c(=O)c21, the ΔTm was 0 °C (thermal stability; DSF; 10 µM).
COCCOc1nc(-c2ccc(Cl)nc2)nc2c1CN(C(=O)c1ncn3ccccc13)CC2 has a remaining binding of 100% (cell-free assay; competition with immobilised ligand; 0.1 µM).
